Source: PubChem
A3G deaminase = APOBEC3G DNA deaminase inhibitors, primary screen, biochemical, fluorescence, single-stranded DNA substrate, uHTS. recombinant A3G, ssDNA deamination FAM/TAMRA fluorescence. inhibition, % at 20 µM. hit rate 0.28% among 330,000;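 active = inhibition of at least 40% at 20 µM, with no more than 30% in the related APOBEC3A deaminase screen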;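 also: plate controls were DMSO wells with A3G for no effect and wells lacking A3G enzyme for full effect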
Mot1-301 SUMO = yeast Mot1-301 growth rescue at high temperature, primary screen, SUMOylation pathway inhibitor project, S. cerevisiae, ATP luminescence, 38.5C | S. cerevisiae Mot1-301 growth rescue; percent above DMSO median, 100 means doubled | hit rate 1% among 320,000 | growth rescue, % at 18.8 µM;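 active = every valid replicate shows activation above 250% relative to neutral control wells; inactive = the rest, any valid replicate at or below 250%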;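 also: OY570 slx delta 5 strain wells were the positive control but not used for scaling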
ARFGAP1 inh = inhibitors of rat ARFGAP1 GAP activity, primary screen, biochemical, fluorescence polarization, GDP tracer | hit rate 0.26% among 360,000 | AID 651572, 2012 | inhibition, % at 16.5 µM | Arfgap1-stimulated ARF1 GTP hydrolysis, GDP FP detection | ADP-ribosylation factor GTPase-activating protein 1 (Rattus norvegicus), Q62848;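 active = inhibition above a per-plate limit, mean inhibition of low control wells plus 3 SD, cut at about 25% in these data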;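 also: 0% = DMSO wells with enzyme and 100% = wells lacking Arfgap1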
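material = rat Arfgap1 catalytic domain, aa 1-136 | also added = human ARF1(Δ1-17)-GTP substrate | compound dosing = one concentration, 16.5 µM, DMSO 1.26% | times = GTP hydrolysis reaction 2 h at 25 °C | measured by = FP, GDP Alexa 633 tracer displaced from anti-GDP antibody, 620/688 nm | evaluation = percent inhibition of Arfgap1-stimulated GTP hydrolysis | replication = single well per compound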
A3A deaminase = APOBEC3A ssDNA deaminase inhibitors, primary screen, selectivity assay for APOBEC3G inhibitor project, biochemical, FAM/TAMRA oligo cleavage fluorescence; DNA dC->dU-editing enzyme APOBEC-3A (Homo sapiens), P31941; recombinant A3A, FAM/TAMRA ssDNA deamination fluorescence; inhibition, % at 20 µM; hit rate 0.41% among 330,000; AID 493011, 2011;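 active = at least 40% inhibition at 20 µM here, with at most 30% in a related deaminase screen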;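 also: plate controls were A3A with DMSO for no effect and wells lacking A3A enzyme for full effect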
Target sequence (P31941 whole entry, looked up): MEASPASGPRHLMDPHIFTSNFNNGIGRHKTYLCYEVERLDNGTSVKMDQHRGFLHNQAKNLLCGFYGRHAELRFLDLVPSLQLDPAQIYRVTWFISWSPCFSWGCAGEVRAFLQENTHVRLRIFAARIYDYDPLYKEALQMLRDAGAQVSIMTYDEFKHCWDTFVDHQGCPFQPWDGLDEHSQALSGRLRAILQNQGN
ASAP1 inh = inhibitors of human ASAP1 ArfGAP activity, primary screen, biochemical, fluorescence polarization; Arf-GAP with SH3 domain, ANK repeat and PH domain-containing protein 1 (Homo sapiens), …; ASAP1-stimulated ARF1 GTP hydrolysis, GDP FP detection; inhibition, % at 16.5 µM; hit rate 0.19% among 360,000; AID 624377, 2012; in the data active = inhibition above about 25%;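 also: 0% = vehicle with enzyme and substrate and 100% = no enzyme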
Target sequence (Q9ULH1 325-724 limits assumed): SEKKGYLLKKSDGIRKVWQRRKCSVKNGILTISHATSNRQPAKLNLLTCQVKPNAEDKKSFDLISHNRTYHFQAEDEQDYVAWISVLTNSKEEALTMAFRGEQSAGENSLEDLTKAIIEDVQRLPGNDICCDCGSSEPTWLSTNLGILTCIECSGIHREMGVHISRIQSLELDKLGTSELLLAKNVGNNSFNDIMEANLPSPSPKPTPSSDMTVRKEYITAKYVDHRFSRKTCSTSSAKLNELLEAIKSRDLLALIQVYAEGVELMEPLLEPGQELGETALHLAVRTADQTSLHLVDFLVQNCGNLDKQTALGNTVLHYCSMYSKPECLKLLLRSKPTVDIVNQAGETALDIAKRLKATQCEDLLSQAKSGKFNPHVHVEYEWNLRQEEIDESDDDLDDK
C2C12 statin = suppressors of statin myotoxicity in C2C12 myotubes, primary screen, cell-based, single point, plate reader; rescue of ATP level, % at 7.49 µM; C2C12 myotubes + simvastatin, ATP luminescence, 48 h; scaled: DMSO 0, geranylgeraniol control 100; hit rate 0.78% among 330,000;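 active = mean ATP rescue above about 67%, or every replicate alone reaching that limit, limit read from the data, passing the limit was not always enough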;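 also: myotubes were challenged with 10 µM simvastatin during compound exposure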
The depositor's hits bear a star. Most compounds without a hit are left out; they make up all but 2.1% or so of the library.

What do the screens show for `C=C(C)CNC(=S)N/N=C1\CCCCc2ccccc21`?
A3G deaminase: 3; Mot1-301 SUMO: 311*; ARFGAP1 inh: 6; A3A deaminase: -3; ASAP1 inh: 15

What do the screens show for `COc1ccc(NC(=O)CN2CCCN(S(=O)(=O)c3ccc(F)cc3)CC2)c(OC)c1`?
A3G deaminase: -3; Mot1-301 SUMO: -15; ARFGAP1 inh: 2; A3A deaminase: 1; ASAP1 inh: 14; C2C12 statin: 94*

How did C[C@@H]1CN([C@@H](C)CO)C(=O)c2cccc(NC(=O)c3nc4ccccc4s3)c2O[C@H]1CN(C)Cc1ccc(C(=O)Nc2ccccc2N)cc1 do in these assays?
C2C12 statin: 101*

How did COCC(=O)Nc1ccc2c(c1)C(=O)N(C)[C@@H]1CC[C@H](CC(=O)OC)O[C@H]1CO2 do in these assays?
C2C12 statin: -4

How did CN1CCCC(OC(=O)c2cc(Br)ccc2Cl)C1 (stereo not given) do in these assays?
A3G deaminase: 1; Mot1-301 SUMO: 260*; ARFGAP1 inh: -3; A3A deaminase: 1; ASAP1 inh: -6; C2C12 statin: -1

Results for CNC(=O)c1ccsc1NC(=O)c1ccc(S(=O)(=O)N2CCCc3ccccc32)cc1 ?
A3G deaminase: -6; Mot1-301 SUMO: -8; ARFGAP1 inh: 12; A3A deaminase: -2; ASAP1 inh: 5; C2C12 statin: 76*

What do the screens show for `COc1ccc(-c2noc(-c3ccccc3C(=O)Nc3cccnc3)n2)cc1`?
A3G deaminase: -2; Mot1-301 SUMO: -4; ARFGAP1 inh: 13; A3A deaminase: 0; ASAP1 inh: -3; C2C12 statin: 103*

What do the screens show for `O=C(C[C@H]1C=C[C@@H](NC(=O)Nc2cccc(F)c2)[C@@H](CO)O1)NCC1CC1`?
C2C12 statin: 5

What do the screens show for `O=C(O)CSC1CC(=O)N(c2ccc(Cl)c(Cl)c2)C1=O` (stereo not given)?
A3G deaminase: -4; Mot1-301 SUMO: 850; ARFGAP1 inh: 1; A3A deaminase: -2; ASAP1 inh: -11; C2C12 statin: 138*

How did Cc1cccn2c(=O)c3cc(C#N)c(=N)n(CCN4CCOCC4)c3nc12 do in these assays?
C2C12 statin: 104*

How did COc1ccc(/C=C(\NC(=O)c2ccccc2)C(=O)NC2CCS(=O)(=O)C2)cc1 (stereo not given) do in these assays?
A3G deaminase: -2; Mot1-301 SUMO: 269*; ARFGAP1 inh: -2; A3A deaminase: 5; ASAP1 inh: 9

What do the screens show for `Cc1cc(Cl)ccc1OC(C)C(=O)Nc1ccccc1N1CCOCC1` (stereo not given)?
A3G deaminase: -1; Mot1-301 SUMO: 11; ARFGAP1 inh: 5; A3A deaminase: 0; ASAP1 inh: 9; C2C12 statin: 94*

How did COc1ccc2nc(C)cc(SCC(=O)Nc3c(C)cc(C)cc3C)c2c1 do in these assays?
A3G deaminase: 0; Mot1-301 SUMO: -15; ARFGAP1 inh: 5; A3A deaminase: 5; ASAP1 inh: 12; C2C12 statin: 39

How did COc1cc(OC)c(C(=O)O/N=C(\N)c2ccccn2)cc1OC do in these assays?
A3G deaminase: -1; Mot1-301 SUMO: 327*; ARFGAP1 inh: -1; A3A deaminase: -1; ASAP1 inh: 5; C2C12 statin: -6

What do the screens show for `COCCCNC(=O)c1c(NC(=O)C2COc3ccccc3O2)sc2c1CCCC2` (stereo not given)?
A3G deaminase: -3; ARFGAP1 inh: 4; A3A deaminase: 0; ASAP1 inh: -5; C2C12 statin: 96*

Results for O=C(CCS(=O)(=O)c1ccccc1)Nc1ncc([N+](=O)[O-])s1 ?
A3G deaminase: -12; Mot1-301 SUMO: 20; ARFGAP1 inh: -14; A3A deaminase: -3; ASAP1 inh: -14; C2C12 statin: 75*

What do the screens show for `Cc1cc(N2CCCC2)nc(-c2ccccc2O)n1`?
A3G deaminase: 6; Mot1-301 SUMO: -1; ARFGAP1 inh: -3; A3A deaminase: 6; ASAP1 inh: 1; C2C12 statin: 115*

How did COCc1cn(CC[C@H]2CC[C@H](NC(=O)Nc3ccc(Cl)cc3)[C@H](CO)O2)nn1 do in these assays?
C2C12 statin: 2

What do the screens show for `CCN(CC)C(=O)Cn1c(=O)oc2ccccc21`?
A3G deaminase: -9; Mot1-301 SUMO: 389*; ARFGAP1 inh: -1; A3A deaminase: -2; ASAP1 inh: -2

Results for O=C(C[C@H]1C=C[C@@H](NS(=O)(=O)c2ccc(F)cc2)[C@@H](CO)O1)NCc1ccncn1 ?
C2C12 statin: 6

Results for CC=Cc1ccc2n(c1=O)C[C@@H]1[C@@H](CO)[C@H](C(=O)NCCC)N(CC3CCOCC3)[C@H]21 (mixture of isomers) ?
C2C12 statin: 4

Results for Cc1ccc2nc(-c3ccc(NC(=O)CSc4ccccc4)cc3)[nH]c2c1 ?
A3G deaminase: -4; Mot1-301 SUMO: -2; ARFGAP1 inh: -4; A3A deaminase: 0; ASAP1 inh: 0; C2C12 statin: -42

Results for CCOc1nnc(C)c2c(C)n(-c3ccc(Cl)cc3)nc12 ?
A3G deaminase: -4; Mot1-301 SUMO: 226; ARFGAP1 inh: -6; A3A deaminase: -6; ASAP1 inh: -14; C2C12 statin: 119*

What do the screens show for `CCOc1ccc2nc(N3CCCC(C(=O)NC4CCCC4)C3)sc2c1` (stereo not given)?
A3G deaminase: 4; Mot1-301 SUMO: -3; ARFGAP1 inh: 13; A3A deaminase: 2; ASAP1 inh: -1; C2C12 statin: -37

How did CCC(=O)N(C)C[C@@H]1[C@@H](c2ccc(-c3ccccc3F)cc2)[C@H](CO)N1C(C)=O do in these assays?
C2C12 statin: 23

How did COc1ccc(NC(=O)Nc2ccc3c(c2)C(=O)N([C@H](C)CO)C[C@H](C)[C@@H](CN(C)Cc2ccc(C(F)(F)F)cc2)OCCCC[C@H](C)O3)cc1 do in these assays?
C2C12 statin: 6

How did CCc1ccc(NC(=O)CSc2nnc(CC)c(CC)n2)cc1 do in these assays?
A3G deaminase: -1; Mot1-301 SUMO: 21; ARFGAP1 inh: -4; A3A deaminase: -1; ASAP1 inh: -4

What do the screens show for `NC(=O)c1sc(=S)n2c1[nH]c(=O)c1sccc12`?
A3G deaminase: -2; Mot1-301 SUMO: 730*; ARFGAP1 inh: -3; A3A deaminase: 2; ASAP1 inh: -1; C2C12 statin: 19
